Measurements published in ChEMBL document CHEMBL1151702, “Using an aryl phenanthroimidazole moiety as a conjugated flexible intercalator to improve the hybridization efficiency of a triplex-forming oligonucleotide” (Bioorg Med Chem, 2008).

Assays:
Format in all cases: nucleic-acid assay
Nucleic Acid [1] = test: Binding affinity to synthetic double stranded DNA D1 at 1.5 uM at pH 7.2 by thermal denaturation study
Outline: (§1)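 Parallel triplex melting: target duplex assembled from strands at 1.0 µM each, TFO third strand added at 1.5 µM. Buffer 20 mM sodium cacodylate, 100 mM NaCl, 10 mM MgCl₂, at the pH of the line. Samples heated to 80 °C for 5 min, cooled to 5 °C and held 30 min. Absorbance read at 260 nm while heating at 1.0 °C/min; Tm taken as the first-derivative maximum.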

Nucleic Acid [2] = test: Binding affinity to synthetic double stranded DNA D1 at 1.5 uM at pH 6.0 by thermal denaturation study; outline: as §1
Nucleic Acid [3] = test: Binding affinity to synthetic double stranded DNA D4 at 1.5 uM at pH 6.0 by thermal denaturation study; outline: as §1
Nucleic Acid [4] = test: Binding affinity to synthetic double stranded DNA D2 at 1.5 uM at pH 6.0 by thermal denaturation study; outline: as §1
Nucleic Acid [5] = test: Binding affinity to synthetic double stranded DNA D1 at 1.5 uM at pH 5.0 by thermal denaturation study; outline: as §1
Nucleic Acid [6] = test: Binding affinity to synthetic oligonucleotide ON19 at 1.0 uM at pH 7.2 by thermal denaturation study
Outline: (§2)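 Duplex melting: complementary strands at 1.0 µM each in 20 mM sodium cacodylate, 100 mM NaCl, 10 mM MgCl₂, at the pH of the line. Annealed at 80 °C for 5 min, then cooled to 5 °C and held 30 min. UV absorbance read at 260 nm with heating at 1.0 °C/min; Tm is the maximum of the first-derivative curve.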

Nucleic Acid [7] = test: Binding affinity to synthetic double stranded DNA D3 at 1.5 uM at pH 6.0 by thermal denaturation study; outline: as §1
Nucleic Acid [8] = test: Binding affinity to synthetic oligonucleotide ON18 at 1.0 uM at pH 6.0 by thermal denaturation study; outline: as §2
Nucleic Acid [9] = test: Binding affinity to synthetic oligonucleotide ON19 at 1.0 uM at pH 6.0 by thermal denaturation study; outline: as §2
Nucleic Acid [10] = test: Binding affinity to synthetic oligonucleotide ON20 at 1.0 uM at pH 7.0 by thermal denaturation study
Outline: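 DNA/RNA antiparallel duplex: each strand at 1.0 µM in 10 mM sodium phosphate, 140 mM NaCl, 1 mM EDTA, pH 7.0. Heated to 80 °C for 5 min, cooled to 5 °C and held 30 min. Absorbance followed at 260 nm during a 1.0 °C/min temperature ramp; Tm is the first-derivative maximum.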

Row | SMILES | Tm (Nucleic Acid [1]) | Tm (Nucleic Acid [2]) | Tm (Nucleic Acid [3]) | Tm (Nucleic Acid [4]) | Tm (Nucleic Acid [5]) | Tm (Nucleic Acid [6]) | Tm (Nucleic Acid [7]) | Tm (Nucleic Acid [8]) | Tm (Nucleic Acid [9]) | Tm (Nucleic Acid [10])
1 | Cc1cn([C@H]2C[C@H](OP(=O)(O)OC[C@H]3O[C@@H](n4ccc(N)nc4=O)C[C@@H]3OP(=O)(O)OC[C@H]3O[C@@H](n4cc(C)c(=O)[nH]c4=O)C[C@@H]3OP(=O)(O)OC[C@H]3O[C@@H](n4cc(C)c(=O)[nH]c4=O)C[C@@H]3OP(=O)(O)OC[C@H]3O[C@@H](n4cc(C)c(=O)[nH]c4=O)C[C@@H]3O[PH](O)(O)OC[C@H]3O[C@@H](n4cc(C)c(=O)[nH]c4=O)C[C@@H]3OP(=O)(O)OC[C@H]3O[C@@H](n4cc(C)c(=O)[nH]c4=O)C[C@@H]3OP(=O)(O)OC[C@H]3O[C@@H](n4cc(C)c(=O)[nH]c4=O)C[C@@H]3O)[C@@H](COC[C@H](COCc3ccc(C#Cc4ccc5ccc6cccc7ccc4c5c67)cc3)OP(=O)(O)O[C@H]3C[C@H](n4cc(C)c(=O)[nH]c4=O)O[C@@H]3COP(=O)(O)O[C@H]3C[C@H](n4cc(C)c(=O)[nH]c4=O)O[C@@H]3COP(=O)(O)O[C@H]3C[C@H](n4ccc(N)nc4=O)O[C@@H]3COP(=O)(O)O[C@H]3C[C@H](n4ccc(N)nc4=O)O[C@@H]3COP(=O)(O)O[C@H]3C[C@H](n4ccc(N)nc4=O)O[C@@H]3COP(=O)(O)O[C@H]3C[C@H](n4ccc(N)nc4=O)O[C@@H]3CO)O2)c(=O)[nH]c1=O | 28 °C | 45.5 °C | 28.5 °C | 27 °C | 59 °C | 45.5 °C | 34.5 °C | 33.5 °C | 46.5 °C | 
2 | Cc1cn([C@H]2C[C@H](OP(=O)(O)OC[C@H]3O[C@@H](n4ccc(N)nc4=O)C[C@@H]3OP(=O)(O)OC[C@H]3O[C@@H](n4cc(C)c(=O)[nH]c4=O)C[C@@H]3OP(=O)(O)OC[C@H]3O[C@@H](n4cc(C)c(=O)[nH]c4=O)C[C@@H]3OP(=O)(O)OC[C@H]3O[C@@H](n4cc(C)c(=O)[nH]c4=O)C[C@@H]3O[PH](O)(O)OC[C@H]3O[C@@H](n4cc(C)c(=O)[nH]c4=O)C[C@@H]3OP(=O)(O)OC[C@H]3O[C@@H](n4cc(C)c(=O)[nH]c4=O)C[C@@H]3OP(=O)(O)OC[C@H]3O[C@@H](n4cc(C)c(=O)[nH]c4=O)C[C@@H]3O)[C@@H](COC[C@H](CCOc3ccc(-c4nc5c6ccccc6c6ccccc6c5[nH]4)cc3)OP(=O)(O)O[C@H]3C[C@H](n4cc(C)c(=O)[nH]c4=O)O[C@@H]3COP(=O)(O)O[C@H]3C[C@H](n4cc(C)c(=O)[nH]c4=O)O[C@@H]3COP(=O)(O)O[C@H]3C[C@H](n4ccc(N)nc4=O)O[C@@H]3COP(=O)(O)O[C@H]3C[C@H](n4ccc(N)nc4=O)O[C@@H]3COP(=O)(O)O[C@H]3C[C@H](n4ccc(N)nc4=O)O[C@@H]3COP(=O)(O)O[C@H]3C[C@H](n4ccc(N)nc4=O)O[C@@H]3CO)O2)c(=O)[nH]c1=O | 26 °C | 46.5 °C | 31.5 °C | 23 °C | 59.5 °C | 50.5 °C | 29.5 °C | 31.5 °C | 50.5 °C | 53 °C
3 | Cc1cn([C@H]2C[C@H](OP(=O)(O)OC[C@H]3O[C@@H](n4cc(C)c(=O)[nH]c4=O)C[C@@H]3OP(=O)(O)OC[C@H]3O[C@@H](n4cc(C)c(=O)[nH]c4=O)C[C@@H]3OP(=O)(O)OC[C@H]3O[C@@H](n4ccc(N)nc4=O)C[C@@H]3OP(=O)(O)OC[C@H]3O[C@@H](n4cc(C)c(=O)[nH]c4=O)C[C@@H]3OP(=O)(O)OC[C@H]3O[C@@H](n4cc(C)c(=O)[nH]c4=O)C[C@@H]3OP(=O)(O)OC[C@H]3O[C@@H](n4cc(C)c(=O)[nH]c4=O)C[C@@H]3O[PH](O)(O)OC[C@H]3O[C@@H](n4cc(C)c(=O)[nH]c4=O)C[C@@H]3OP(=O)(O)OC[C@H]3O[C@@H](n4cc(C)c(=O)[nH]c4=O)C[C@@H]3OP(=O)(O)OC[C@H]3O[C@@H](n4cc(C)c(=O)[nH]c4=O)C[C@@H]3O)[C@@H](COP(=O)(O)O[C@H]3C[C@H](n4ccc(N)nc4=O)O[C@@H]3COP(=O)(O)O[C@H]3C[C@H](n4ccc(N)nc4=O)O[C@@H]3COP(=O)(O)O[C@H]3C[C@H](n4ccc(N)nc4=O)O[C@@H]3COP(=O)(O)O[C@H]3C[C@H](n4ccc(N)nc4=O)O[C@@H]3CO)O2)c(=O)[nH]c1=O | < 5 °C | 28 °C | < 5 °C | < 5 °C | 55 °C | 49.5 °C | < 5 °C | 19 °C | 49.5 °C | 52 °C
4 | Cc1cn([C@H]2C[C@H](OP(=O)(O)OC[C@H]3O[C@@H](n4ccc(N)nc4=O)C[C@@H]3OP(=O)(O)OC[C@H]3O[C@@H](n4cc(C)c(=O)[nH]c4=O)C[C@@H]3OP(=O)(O)OC[C@H]3O[C@@H](n4cc(C)c(=O)[nH]c4=O)C[C@@H]3OP(=O)(O)OC[C@H]3O[C@@H](n4cc(C)c(=O)[nH]c4=O)C[C@@H]3O[PH](O)(O)OC[C@H]3O[C@@H](n4cc(C)c(=O)[nH]c4=O)C[C@@H]3OP(=O)(O)OC[C@H]3O[C@@H](n4cc(C)c(=O)[nH]c4=O)C[C@@H]3OP(=O)(O)OC[C@H]3O[C@@H](n4cc(C)c(=O)[nH]c4=O)C[C@@H]3O)[C@@H](COC[C@H](CCOc3ccc(-c4nc5c6ccccc6c6ccccc6c5[nH]4)c4ccccc34)OP(=O)(O)O[C@H]3C[C@H](n4cc(C)c(=O)[nH]c4=O)O[C@@H]3COP(=O)(O)O[C@H]3C[C@H](n4cc(C)c(=O)[nH]c4=O)O[C@@H]3COP(=O)(O)O[C@H]3C[C@H](n4ccc(N)nc4=O)O[C@@H]3COP(=O)(O)O[C@H]3C[C@H](n4ccc(N)nc4=O)O[C@@H]3COP(=O)(O)O[C@H]3C[C@H](n4ccc(N)nc4=O)O[C@@H]3COP(=O)(O)O[C@H]3C[C@H](n4ccc(N)nc4=O)O[C@@H]3CO)O2)c(=O)[nH]c1=O | 18.5 °C | 40.5 °C | 25.5 °C | 16.5 °C | 55 °C | 46 °C | 21 °C | 21.5 °C | 46.5 °C | 49.5 °C
